Published values of several laboratories.
Compare with care: the assays were run in different laboratories.
Target: Proto-oncogene tyrosine-protein kinase Src (SRC, Homo sapiens, UniProt P12931)

| Compound | assay | setting | remaining binding |
| --- | --- | --- | --- |
| CN([C@@H]1CCc2c(CC(=O)O)c3cc(S(C)(=O)=O)ccc3n2C1)S(=O)(=O)c1ccc(F)cc1 | cell-free assay, competition with immobilised ligand | 1 µM | 96% |
| c1cnn2ncc(-c3ccnc(N4CCC45COC5)n3)c2c1 | binding | 1 µM | 100% |
| COc1ncc2cc3ccccc3nc2c1C#N | cell-free assay, competition with immobilised ligand | 5 µM | 88% |
| Cc1c(NC(=O)c2cc(C(N)=O)nc3cc(F)ccc23)c(C(F)(F)F)nn1Cc1ccc(C#N)cc1 | cell-free assay, competition with immobilised ligand | 1 µM | 81% |
| COC(=O)Nc1nc2ccc(C(=O)c3ccccc3)cc2[nH]1 | cell-free assay, competition with immobilised ligand | 10 µM | 34% |
| Cc1c[nH]c2nccc(Oc3c(F)cc(Nc4cc(Cl)nc(N)n4)cc3F)c12 | cell-free assay, competition with immobilised ligand | 0.1 µM | 100% |
| C[C@@H]1CCN(c2nccc(-c3cnn4ncccc34)n2)C1 | binding | 1 µM | 92% |
| O=c1nc(-c2ccccn2)sc2ccccc12 | cell-free assay, competition with immobilised ligand | 1 µM | 92% |
| C=CC(=O)N1CCC(C(=O)NCC(=O)N2CCN(c3nc(-c4cnc(N)nc4C(F)F)nc(N4CCOCC4)n3)CC2)CC1 | binding, competition with immobilised ligand | 1 µM | 91% |
| CC(C)(C)c1ccc(-c2nc(CBr)nn2-c2cccc(O)c2)cc1 | cell-free assay, competition with immobilised ligand | 10 µM | 79% |
| COc1ccc2c(O[C@@H]3C[C@H]4C(=O)N[C@]5(C(=O)O)CC5/C=C\CCCCC[C@H](NC(=O)OC5CCCC5)C(=O)N4C3)cc(-c3csc(NC(=O)C(C)C)n3)nc2c1C (stereo partly shown) | cell-free assay, competition with immobilised ligand | 1 µM | 100% |
| COc1ccnn2ncc(-c3ccnc(N(C)C)n3)c12 | binding | 1 µM | 100% |
| COc1cnc(Nc2cccc(S(N)(=O)=O)c2)nc1N1CCN(c2ccccc2)CC1 | binding, competition with immobilised ligand | 1 µM | 100% |
| N[C@@H]1CCN(c2nccc(-c3cnn4ncccc34)n2)C1 | binding | 1 µM | 100% |
| N#Cc1ccccc1CSc1nnc2c(n1)[nH]c1ccccc12 | binding, competition with immobilised ligand | 10 µM | 100% |
| COc1cnc(Nc2cccc(S(N)(=O)=O)c2)nc1N1CCN(c2ccccc2)C(=O)C1 | binding, competition with immobilised ligand | 1 µM | 100% |
| O=C(c1ccc(Nc2ncc(Cl)c(-c3cc4ccccc4s3)n2)cc1)N1CCC(N2CCCC2)CC1 | binding, competition with immobilised ligand | 1 µM | 62% |
| CN(C)c1ncc(F)c(-c2cnn3ncccc23)n1 | binding | 1 µM | 79% |
| O=C(NCC1CCOCC1)c1n[nH]cc1NC(=O)c1c(F)cccc1F | binding, competition with immobilised ligand | 1 µM | 86% |
| O=C(c1ccc(Nc2ncc(Cl)c(-c3ccc(Cl)s3)n2)cc1)N1CCC(N2CCCC2)CC1 | binding, competition with immobilised ligand | 1 µM | 77% |
| CN(CCCC(F)(F)F)c1nccc(-c2cnn3ncccc23)n1 | binding | 1 µM | 100% |
| O=C(Nc1cccnn1)N1CC(C/C=C/c2cncc(Oc3ccc(C(F)(F)F)cn3)n2)C1 | cell-free assay, competition with immobilised ligand | 1 µM | 100% |
| Cc1cnc(Nc2ccc(C(=O)N3CCC(N4CCCC4)CC3)cc2)nc1-c1cc2ccccc2s1 | binding, competition with immobilised ligand | 1 µM | 16% |
| CN(C)c1nccc(-c2cnn3ncccc23)n1 | binding | 1 µM | 100% |
| CNC(=O)Nc1ccc2c(c1)[C@@]1(CC2)OC(=O)N(CC(=O)N(Cc2ccc(F)cc2)[C@@H](C)C(F)(F)F)C1=O | cell-free assay, competition with immobilised ligand | 1 µM | 90% |
